B2AR ag: agonists of human beta-2 adrenergic receptor inducing internalization. P07550. Am2.2-beta2AR cells, FAP receptor internalization, flow cytometry. response, % (test concentration not listed). hit rate 0.43% among 340,000. AID 504454;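 active = response above a set limit, near 3 SD of response in nonfluorescent compounds, cut at about 42% in these data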
Target sequence (P07550 whole entry, looked up): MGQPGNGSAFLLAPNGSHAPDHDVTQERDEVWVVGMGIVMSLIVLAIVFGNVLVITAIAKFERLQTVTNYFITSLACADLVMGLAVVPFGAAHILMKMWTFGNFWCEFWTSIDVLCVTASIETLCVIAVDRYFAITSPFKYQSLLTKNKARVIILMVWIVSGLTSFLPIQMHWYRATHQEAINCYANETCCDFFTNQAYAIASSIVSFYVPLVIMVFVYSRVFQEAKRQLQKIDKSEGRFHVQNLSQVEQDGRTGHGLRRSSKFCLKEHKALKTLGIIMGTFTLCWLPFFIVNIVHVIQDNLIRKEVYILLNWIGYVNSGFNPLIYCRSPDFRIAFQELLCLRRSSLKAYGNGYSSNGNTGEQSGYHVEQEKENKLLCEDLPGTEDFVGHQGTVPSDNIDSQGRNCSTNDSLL
ABHD5-PLIN5 inh: inhibitors of human ABHD5-perilipin-5 interaction; Split G. princeps luciferase complementation, luminescence, 4 h; Q00G26+Q8WTS1; AID 602281; inhibition, % at 4 µM; hit rate 0.78% among 360,000;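 active = inhibition above the mean inhibition across every tested compound plus 3 SD, cut at about 22% in these data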;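 note: 0% = DMSO only wells and the 100% control is not disclosed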
UHRF1 binding: UHRF1 methyl-DNA binding inhibition; Q96T88; UHRF1 binding to methylated oligo, TR-FRET; inhibition, % at 4.4 µM; hit rate 0.75% among 370,000; AID 687016; in the data active = inhibition above about 21%;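 note: UHRF1 SRA domain binding a hemimethylated CpG hairpin DNA probe; 0% = median of test compound wells and 100% = reference inhibitor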
Arr AP2 block: inhibitors of human beta-arrestin and AP2 interaction | AID 504490 | inhibition, % at 10 µM | FITC-arrestin peptide / GST-AP2 beads, flow cytometry; AP2 beta2 appendage carries R879A mutation | hit rate 0.31% among 340,000;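 active = inhibition above a set limit, near 3 SD of compounds lacking own fluorescence, cut at about 54% in these data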;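 note: plate controls were DMSO wells for no effect and 5 µM unlabelled arrestin peptide for full effect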
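Measured by: flow cytometry, FL1 (488/535 nm); Material: AP2 appendage R879A on GSH beads; Evaluation: percent response; Timing: pre-incubation 12 min, peptide binding 1 h, room temperature; Also added: 50 nM FITC-arrestin peptide; Medium: PBS with 0.05% Tween 20 and 0.1% BSA.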
MBD2 DNA inh: inhibitors of human MBD2 binding to methylated oligonucleotide | Q9UBB5 | TR-FRET | inhibition, % at 4.4 µM | hit rate 0.31% among 370,000 | AID 686964; in the data active = inhibition above about 13%
Rin1-Abl PPI inh: human Rin1-Abl interaction inhibition | P00519+Q13671 | inhibition, % at 7.35 µM | TR-FRET Rin1/Abl binding, biochemical | AID 588664 | hit rate 0.4% among 360,000; in the data active = inhibition above about 5%, passing the limit was not always enough
B2AR ag CP1: activates human beta-2 adrenergic receptor | percent response (surface receptor), % at 10 µM | Am2.2-beta2AR cells, FAP surface receptor, flow cytometry; stronger effect = lower value | hit rate 25% among 1,100 | shares compounds with B2AR ag;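 active = surface receptor percent response at or below 58%, roughly 3 SD from nonfluorescent compounds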
FAP fluor counter: flagged in Am2.2 fluorescence counterscreen for beta-2AR agonists; calls only at 10 µM; Am2.2 cells, FAP fluorogen flow cytometry; stronger effect = lower value; shares compounds with B2AR ag; 1,100 tested, under 10 active;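 active = percent response below a set limit in fluorescence channel 1 and below 50% in channel 8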
Active calls of the source: *; i = inactive; · = no result shown. An excerpt weighted towards active compounds, which were near 2.5% of everything screened.

SMILES | B2AR ag | ABHD5-PLIN5 inh | UHRF1 binding | Arr AP2 block | MBD2 DNA inh | Rin1-Abl PPI inh | B2AR ag CP1 | FAP fluor counter
c1cncc(-c2nc(NCc3ccc4c(c3)OCO4)c3ccccc3n2)c1 | 13 | 6 | -2 | -11 | -5 | -1 | 155 | i
CS(=O)(=O)c1ccc(C(=O)OCc2nnc(-c3ccccc3)o2)cc1[N+](=O)[O-] | 85* | 15 | 0 | 4 | 1 | -2 | 84 | i
COc1cccc(NC(=O)CN(C)C(=O)c2ccc3c(c2)CC(c2ccccc2)OC3=O)c1 (centres undefined) | -6 | -1 | 14 | 7 | 7 | 2 | · | ·
Cc1ccc(CN(C)c2nc(-c3cccnc3)nc3ccccc23)o1 | 45* | 17 | -5 | 12 | -1 | 2 | 104 | i
O=S(=O)(c1cc(C(F)(F)F)ccc1Cl)N1CCN(c2ccccn2)CC1 | -12 | -5 | 0 | -8 | 0 | 0 | · | ·
O=C(c1cnn2c(C(F)F)cc(C3CC3)nc12)N1CCCC1 | -9 | 10 | -2 | 7 | 4 | 0 | · | ·
COc1ccc(NC(=O)CSCC(=O)N(C)CC(=O)Nc2c(C)cccc2C)cc1 | 1 | -8 | 3 | -2 | 11 | -2 | · | ·
CCOc1cc(/C=C2\C(=O)N(CCc3ccc(OC)c(OC)c3)C(C)=C2C(=O)OC)ccc1O | 6 | 21 | -8 | -24 | -4 | -2 | · | ·
COc1cc(OC)c2ccc(=O)oc2c1C(CCN1CCCC1)c1ccc2c(c1)OCO2 (centres undefined) | -1 | 4 | 0 | -1 | -3 | 0 | · | ·
Fc1ccc(CNc2nc(-c3cccnc3)nc3ccccc23)cc1 | -18 | -4 | -2 | -1 | -4 | 0 | 161 | i
Cc1ccc(Nc2c(-c3ccccn3)nc3cc(C)ccn23)cc1 | 76* | 6 | -3 | 4 | 0 | -6 | 128 | i
CN(C(=O)c1ccc(NC(=O)Cc2cccc(NC(=O)C3CCN(C(=O)C4CCCC4)CC3)c2)cc1)C1CCCC1 | 47* | 7 | 1 | 10 | 2 | 5 | 82 | i
COc1ccc(OC)c(S(=O)(=O)Nc2ccc(O)c3ccccc23)c1 | 52* | -1 | -2 | 12 | -2 | 0 | 102 | i
COc1cccc(NC2c3ccccc3C(=O)N2Cc2ccco2)c1 (centres undefined) | 69* | 3 | -2 | 1 | -3 | 5 | 104 | i
CN(CCOc1ccc(-c2ccn(S(=O)(=O)c3cccc4ccccc34)n2)cc1)c1ccccn1 | 76* | 2 | -1 | 0 | 1 | 1 | 39* | i
CCOc1cc(CNCCc2ccc(S(N)(=O)=O)cc2)ccc1OCc1ccc(Cl)cc1 | 50* | 28* | 7 | -4 | 3 | 1 | 31* | i
CCCc1nc2ccc(Cl)cn2c1Cc1cccc(Cl)c1 | · | 2 | 20 | · | 9 | 6 | · | ·
OC(COc1ccc(Cl)cc1)CN1CCN(c2ccccn2)CC1 (centres undefined) | -8 | 0 | -3 | -2 | 1 | -1 | · | ·
Cc1ccc(OCc2cc(C(=O)N(C)Cc3cnn(-c4ccccc4C)c3)no2)cn1 | 100* | 9 | 0 | 34 | -4 | -2 | 19* | i
COC(=O)[C@]12C[C@H](CC(=O)NCc3ccccc3)C(=O)N(Cc3ccco3)C1=C[C@H](C1CCCC1)O[C@@H]2C | · | · | 0 | · | 0 | · | · | ·
O=C(CN1C(=O)CCSc2ccccc21)Nc1ccc(F)cc1F | · | · | 2 | · | 4 | · | · | ·
O=C1CN(S(=O)(=O)c2cccc(Cl)c2Cl)c2ccccc2N1 | 46* | -3 | 2 | 1 | -4 | -3 | 26* | i
Cc1cccc(N2CCN(S(=O)(=O)c3c(C)[nH]c(=O)[nH]c3=O)CC2)c1C | 6 | 0 | 10 | -8 | -4 | 1 | · | ·
CCN(CCNCC(O)COc1ccccc1C(C)C)c1cccc(C)c1 (centres undefined) | 45* | 3 | 1 | 0 | 9 | 5 | 126 | i
COC(=O)c1cc(NC(=O)Cn2c(=O)oc3ccccc32)cc(C(=O)OC)c1 | 71* | 4 | 0 | -3 | -2 | 1 | 122 | i
SMILES | B2AR ag | ABHD5-PLIN5 inh | UHRF1 binding | Arr AP2 block | MBD2 DNA inh | Rin1-Abl PPI inh | B2AR ag CP1 | FAP fluor counter
COCC1CCCCN1Cc1cn[nH]c1-c1ccc2cc(OC)ccc2c1 (centres undefined) | -1 | 4 | -1 | 8 | 0 | 1 | · | ·
CCCCN(CCCC)c1nc2ccccc2nc1NS(=O)(=O)c1ccc(NC(C)=O)cc1 | 119* | -4 | 2 | 0 | 2 | -3 | 28* | i
O=C(Nc1ccc(-c2nc3ccccc3o2)cc1)c1ccc2c(c1)OCO2 | -14 | 5 | -2 | 19 | -2 | 0 | · | ·
Cc1nn(Cc2ccccc2)c(N)c1-c1ccccc1 | 50* | -2 | 0 | 27 | 4 | 2 | 101 | i
NS(=O)(=O)c1ccc(CNc2nc(-c3cccnc3)nc3ccccc23)cc1 | 12 | 1 | -3 | -5 | 2 | 1 | 141 | i
O=Cc1ccc(O)c2ncccc12 | 9 | -3 | · | 14 | · | 4 | 98 | i
CCCN(CCO)CCCc1ccccc1 | -15 | 0 | -1 | 3 | 1 | 1 | · | ·
Cc1ccc(CNc2nc(-c3cccnc3)nc3ccccc23)cc1 | -16 | 6 | 1 | 4 | -7 | -1 | 154 | i
C[C@@H]1ON(C)[C@H]2C[C@H]3c4[nH]c5c(-c6ccc7c(c6)OCO7)cccc5c4CCN3C[C@@H]12 | · | · | -1 | · | 3 | · | · | ·
CN(C)c1ncc(CN2CCC(C(=O)Nc3ccc(-n4cccn4)cc3)CC2)s1 | -3 | -5 | 4 | -2 | -1 | 7 | · | ·
CC(C)C(=O)Nc1ccc2c(c1)C(=O)N(CCC(=O)O)C2=O | 43* | 12 | 4 | 8 | 2 | 2 | 105 | i
FC(F)(F)c1ccc2nc(CNc3nc(N4CCOCC4)nc4c3ncn4-c3ccsc3)[nH]c2c1 | · | · | -1 | · | 2 | · | · | ·
CCOc1ccc(NC(=O)Cn2ncc3ccccc32)cc1 | -2 | -6 | 0 | 1 | 5 | 0 | · | ·
COc1ccc(S(=O)(=O)NCC2CCCN(Cc3cccnc3)C2)cc1 (centres undefined) | 4 | -3 | -2 | 27 | 1 | 2 | · | ·
CCC(=O)N1COC[C@@H]1Cc1ccccc1 | -1 | -8 | -1 | -7 | 1 | 1 | 107 | i
Cc1cc(C)n(-c2nc(NC(C)C)nc(NC(C)C)n2)n1 | -2 | -2 | 1 | 7 | -4 | 0 | 115 | i
